RGS4 block – RGS4 inhibitors, primary screen, cell-based, HEK293 M3R inducible RGS4, calcium flux | Fluo-4 calcium flux; active compounds read high; triggered by carbachol at its EC20 | AID 463165, 2010 | Regulator of G-protein signaling 4 (Homo sapiens), P49798 | actives 0.45% (n = 310,000) | B-score at 10 µM;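 active means B-score, a plate-corrected calcium signal, over three deviations above library mean, with baseline fluorescence within five deviations of library mean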;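 further: RGS4 expression induced by doxycycline in cells with stable M3 receptor; B-score is computed from the integrated fluorescence ratio over baseline after carbachol; higher B-score means a larger calcium signal and so more RGS4 inhibition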
Target sequence (P49798 whole entry, looked up): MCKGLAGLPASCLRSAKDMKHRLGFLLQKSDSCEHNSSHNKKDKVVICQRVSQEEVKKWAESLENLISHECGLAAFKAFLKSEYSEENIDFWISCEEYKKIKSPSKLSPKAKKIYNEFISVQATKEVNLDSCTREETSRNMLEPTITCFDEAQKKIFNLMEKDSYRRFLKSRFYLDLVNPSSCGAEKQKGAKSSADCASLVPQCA
MrgX1 antag – antagonists of human MrgX1 receptor, primary screen, HEK293 cells, Fluo-4 calcium flux. AID 588676, 2011. actives 1.3% (n = 310,000). B-score at 10 µM. Mas-related G-protein coupled receptor member X1 (Homo sapiens), Q96LB2. BAM8-22 antagonism; active compounds read low;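 active means calcium-response B-score plate-corrected more than 3 library SD below zero, starting fluorescence within 5 deviations, no agonist response on first addition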;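 further: peak minus trough fluorescence over baseline after final BAM8-22 challenge near maximal dose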
Target sequence (Q96LB2 whole entry, looked up): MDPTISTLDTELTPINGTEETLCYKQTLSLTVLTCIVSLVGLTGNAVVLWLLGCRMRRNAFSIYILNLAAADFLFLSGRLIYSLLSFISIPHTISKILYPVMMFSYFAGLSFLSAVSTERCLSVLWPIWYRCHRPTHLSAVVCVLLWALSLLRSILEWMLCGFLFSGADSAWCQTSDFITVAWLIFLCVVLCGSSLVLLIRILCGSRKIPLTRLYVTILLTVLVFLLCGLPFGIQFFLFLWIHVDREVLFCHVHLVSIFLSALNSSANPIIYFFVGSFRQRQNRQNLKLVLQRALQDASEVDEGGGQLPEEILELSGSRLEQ
RGS4 pot – RGS4 potentiators or activators, primary screen, cell-based, HEK293 M3R inducible RGS4, calcium flux. B-score at 10 µM. carbachol calcium flux Fluo4; active compounds read low. AID 463111, 2010. actives 0.92% (n = 310,000);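 active means B-score of the integrated calcium signal more than 4 SD below the library mean, with starting fluorescence not abnormally high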;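 further: negative B-score means reduced calcium response which marks RGS4 activation or potentiation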
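System: HEK293 FlpIn-TREx cells, stable M3R, doxycycline-inducible RGS4. Timing: overnight RGS4 induction, 30 min dye load 37 °C, 20 min compound RT. Also added: carbachol, ECmax concentration. Measured by: Fluo4 fluorescence kinetic imaging of calcium. Evaluation: integrated calcium ratio converted to B score.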
MrgX1 agonist – agonists of human MrgX1 receptor, primary screen, HEK293 cells, Fluo-4 calcium flux; Mas-related G-protein coupled receptor member X1 (Homo sapiens), Q96LB2; Fluo-4 calcium fluorescence, agonist mode; active compounds read high; B-score at 10 µM; actives 0.44% (n = 310,000); AID 588627, 2011;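 active means calcium response B-score plate-corrected fluorescence ratio at least 3 library SD, with starting fluorescence B-score inside 5 SD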
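Assay system: MrgX1-expressing HEK293 cells / Amount: fifteen thousand cells per well / Doses: test compound in the initial addition of three / Timing: cells plated overnight, dye loaded 0.5 h 37 °C, 0.5 h room temperature / Technique: kinetic calcium dye fluorescence, Fluo-4 NW / Control set: positive and negative controls per plate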
MrgX1 PAM – positive allosteric modulators of MrgX1, primary screen, HEK293 cells, Fluo-4 calcium flux. Mas-related G-protein coupled receptor member X1 (Homo sapiens), Q96LB2. FDSS; active compounds read high. B-score at 10 µM. actives 0.63% (n = 310,000). AID 588675, 2011;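 active means plate-corrected calcium response at least 3 library SD above typical, normal starting fluorescence, not activating the receptor alone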;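 further: compound read alongside a low EC10 to EC30 dose of BAM8-22 agonist; peak minus trough fluorescence over baseline measured at the second addition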
MrgX1 PAM conf – MrgX1 positive allosteric modulators, duplicate retest, confirmation, HEK293 cells, Fluo-4 calcium flux. shares compounds with MrgX1 PAM. Fluo-4 calcium fluorescence, FDSS. activation (ratio percentage), % at 10 µM. actives 13% (n = 1,200). AID 602413, 2012;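 active means ratio at least 3 SD above the weak peptide control, stable starting fluorescence, no direct agonism earlier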;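 further: compound followed by low BAM8-22 agonist challenge near EC20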
HEK293 Ca flux – nonspecific calcium signal in parental HEK293, confirmation, counter-screen for MrgX1 antagonist project, parental HEK293 cells, Fluo-4 calcium flux | shares compounds with MrgX1 antag | Fluo-4 calcium fluorescence, FDSS | fluorescence ratio F(max-min)/F0 at 10 µM | actives 2% (n = 4,000) | AID 624111, 2012;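 active means duplicate-averaged calcium fluorescence ratio at least three times the standard deviation of buffer wells, a nonspecific response in parental cells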
HEK293 Ca counter – calcium response in parental HEK293 cells, primary screen, counter-screen for MrgX1 allosteric activator project, cell-based, Fluo-4 calcium flux, duplicate | Fluo-4 fluorescence ratio; active compounds read high | fluorescence ratio F(max-min)/F0 at 10 µM | shares compounds with MrgX1 antag | actives 0.4% (n = 4,000) | AID 624114, 2012;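 active means calcium fluorescence ratio, averaged over duplicates, at least 3 SD of the buffer-well ratio, meaning a nonspecific response in receptor-free cells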;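 further: untransfected parental HEK293 lacking MrgX1 used as counterscreen for MrgX1 allosteric activators; fluorescence change taken during the second addition on a kinetic imager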
HEK293 Ca cntr2 – calcium response in parental HEK293 cells, primary screen, counter-screen for MrgX1 agonist project, cell-based, Fluo-4 calcium flux, duplicate, agonist mode | shares compounds with MrgX1 antag | Fluo-4 calcium fluorescence (FDSS); active compounds read high | fluorescence ratio F(max-min)/F0 at 10 µM | actives 8.7% (n = 4,000);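 active means calcium fluorescence ratio at least three times the spread of buffer wells, meaning a non-specific response in parental cells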
The depositor's hits bear a star; i = inactive; . = not tested or not shown. Sampled rows, rich in hits. Any-hit rate of the full collection: about 3.5%.

SMILES	RGS4 block	MrgX1 antag	RGS4 pot	MrgX1 agonist	MrgX1 PAM	MrgX1 PAM conf	HEK293 Ca flux	HEK293 Ca counter	HEK293 Ca cntr2
COc1ccccc1CN1CC(C(=O)NCCn2ccc(C)n2)CCC1=O (stereo not drawn)	i	i	i	i	i	.	.	.	.
COc1cccc(-c2nn(C)c3sc(C(=O)N4CCOCC4)cc23)c1	i	i	i	i	i	.	.	.	.
O=C(Cn1ccc2ccccc2c1=O)NCC(=O)Nc1ccc(F)cc1F	i	i	i	i	i	.	.	.	.
CCCCCCSc1ccc([C@H]2N[C@@](C)(C(=O)OC)[C@H]3C(=O)N(CC)C(=O)[C@@H]23)cc1	i	i	i	i	i	.	.	.	.
CC(C)N(C(C)C)S(=O)(=O)c1ccc(Cl)nc1	i	i	i	i	7.7*	i	i	i	i
CC1(C)SC[C@H](C(=O)Nc2cccc(Cl)c2)N1C=O	i	i	i	i	i	.	.	.	.
COc1ccc(/C=N/NC(=O)c2cccnc2)c(C(=O)O)c1OC	i	i	i	i	i	.	.	.	.
Cc1c(CC(=O)O)c(=O)oc2c(C)c(OCc3c(F)cccc3Cl)ccc12	i	i	i	i	13*	i	i	i	i
CCCN(CC#CC(O)(c1ccccc1)c1cccnc1)CCC (stereo not drawn)	i	i	i	i	i	.	.	.	.
Cc1ccccc1Oc1ncnc2sccc12	i	i	i	i	8.4*	11%*	i	i	i
CCOC(=O)c1sc(NS(=O)(=O)c2ccc(F)cc2)nc1C	i	i	i	i	12*	i	i	i	i
COCC(=O)Nc1cc(Cl)c(OC)cc1OC	i	i	i	i	i	.	.	.	.
CCOC(=O)c1c(C)[nH]c(C(=O)CN2C(=O)NC(CC)(c3ccccc3)C2=O)c1C (stereo not drawn)	i	i	i	i	i	.	.	.	.
CCC(CC)C(=O)OCC(=O)Nc1cccc([N+](=O)[O-])c1	i	i	i	i	i	.	.	.	.
CCCn1c(SCC(=O)Nc2ccccc2Cl)n[nH]c1=O	i	i	i	i	6.6*	i	i	i	i
Cc1cccc(NC(=S)NC(=O)/C=C/c2ccco2)n1	i	i	i	i	25*	4.6%*	i	i	i
Cc1ccc(Nc2cc(-n3cccn3)ncn2)c(C)c1	i	i	i	i	14*	i	i	i	i
CC(O)CNc1nc2ccccc2n1CC(=O)NC12CC3CC(CC(C3)C1)C2 (stereo not drawn)	i	i	i	i	7.4*	i	i	i	i
CN(c1ccc(C(=O)Nc2ccc(Cl)cn2)cc1)S(=O)(=O)c1ccccc1	i	i	i	i	9.7*	i	i	i	i
CC(C)N(C(C)C)S(=O)(=O)c1ccc(N2CCc3ccccc3C2)nc1	i	i	-7.1*	i	8.4*	i	i	i	i
Cc1ccc(O)c(NC(=O)c2noc3c2CCc2ccccc2-3)c1	i	i	i	i	i	.	.	.	.
COc1ccc(C(=O)N2N=C(c3cccc(NS(C)(=O)=O)c3)CC2c2cccs2)cc1 (stereo not drawn)	i	i	i	i	i	.	.	.	.
Cc1ccnc2c(N3C(=O)C4C5C=CC(C5)C4(C)C3=O)cccc12 (stereo not drawn)	i	i	i	i	i	.	.	.	.
O=C(CCNC(=O)c1ccco1)Nc1ccc(OC(F)(F)F)cc1	i	i	i	i	i	.	.	.	.
O=C(C1CCCN1S(=O)(=O)c1ccc(Cl)cc1)N1CCCCC1 (stereo not drawn)	i	i	i	i	i	.	.	.	.
SMILES	RGS4 block	MrgX1 antag	RGS4 pot	MrgX1 agonist	MrgX1 PAM	MrgX1 PAM conf	HEK293 Ca flux	HEK293 Ca counter	HEK293 Ca cntr2
O=CN1c2ccccc2CSc2ccccc21	i	i	i	i	i	.	.	.	.
CSCC[C@H](NC(=O)[C@@H]1Cc2ccccc2CN1)C(=O)NC1CCCC1	i	i	i	i	8.5*	i	i	i	i
CCCCc1ccc(S(=O)(=O)Nc2ccc(C)c(NS(C)(=O)=O)c2)cc1	i	i	i	i	9.7*	i	i	i	i
CCOc1ccc2ncc(C(=O)c3ccc(OC)cc3)c(N3CCN(CC)CC3)c2c1	i	i	i	i	i	.	.	.	.
C/C(=N\NC(=O)c1ccc(Cl)c(S(=O)(=O)Nc2ccccc2Cl)c1)c1ccncc1	i	i	i	i	21*	i	i	i	i
CN(Cc1ccc(C#CCCO)cc1)CC1CCCN(CCc2ccc(Cl)cc2)C1 (stereo not drawn)	i	i	i	i	i	.	.	.	.
CC(=O)c1ccc(S(=O)(=O)N2CCCC(N(C)CCc3ccccn3)C2)cc1 (stereo not drawn)	i	i	i	i	i	.	.	.	.
COc1cccc(NC(=O)CN2C(=O)COc3ccc(Cl)cc32)c1	i	i	i	i	7.7*	i	i	i	i
O=C(NCCc1ccccc1)C(=O)NCC1CCCN1S(=O)(=O)c1cccs1 (stereo not drawn)	i	i	i	i	i	.	.	.	.
O=C(c1ccncc1)N1CCN(S(=O)(=O)c2ccc(F)cc2)CC1	i	i	i	i	i	.	.	.	.
COc1ccc(CNS(=O)(=O)NCc2ccc(C)cc2)cc1OC	i	i	i	i	i	.	.	.	.
Cc1ccccc1Nc1nnc(SCC2CCCCO2)s1 (stereo not drawn)	i	i	i	i	i	.	.	.	.
COC(=O)c1ccc(NS(=O)(=O)c2ccc(Cl)cc2)o1	i	i	i	i	22*	12%*	i	i	i
